Only some compounds are listed: those with a hit (about 3.7% of all), similar ones and a draw of the others.
hERG protect = hERG (human) protection from proarrhythmic block; 0.51% of 310,000 active; activation (rescue from dofetilide block), less the hit threshold, % at 10 µM; CHO-hERG, FluxOR thallium flux, dofetilide IC70 present; Q12809; AID 1511;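 active means activation above the mean of controls blocked by dofetilide plus 5 SD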;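 further: thallium influx through hERG after potassium depolarization seen as dye fluorescence rise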
KCNQ1 inh = inhibitors of human KCNQ1 potassium channel. B-score at 10 µM. P51787. 1.3% of 310,000 active. CHO-K1 KCNQ1, FluxOR thallium flux fluorescence; stronger effect = higher value;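 active means compounds whose thallium flux B-score, printed positive for inhibition, exceeds three library SD while starting fluorescence stays within three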;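 further: channel opened by potassium depolarization with thallium stimulus after 20 min compound exposure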
KCNK9 inh = human KCNK9 channel inhibition; Q9NPC2; HEK293 KCNK9, FluxOR thallium flux fluorescence; stronger effect = lower value; B-score at 10 µM; 1.2% of 310,000 active;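 active means ratio B-score over 3 SD below the library mean, with starting fluorescence within 5 SD of its mean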;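 further: negative B-score means less thallium flux so channel inhibition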
Kir21 block = Kir2.1 (mouse) channel inhibition; P35561; HEK293-Kir2.1, FluxOR thallium flux fluorescence; stronger effect = lower value; B-score at 10 µM; 0.85% of 310,000 active; AID 1672;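 active means fluorescence ratio B-score at or below minus 3 SD of library scores, with starting-brightness B-score within 2 SD, cut at about -4.2 in these data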;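 further: channel flux triggered by added potassium and thallium sulfate stimulus; B-score of peak minus minimum fluorescence over baseline after thallium stimulus; more negative B-score means stronger Kir2.1 block with less thallium influx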
Target sequence (P35561 whole entry, looked up): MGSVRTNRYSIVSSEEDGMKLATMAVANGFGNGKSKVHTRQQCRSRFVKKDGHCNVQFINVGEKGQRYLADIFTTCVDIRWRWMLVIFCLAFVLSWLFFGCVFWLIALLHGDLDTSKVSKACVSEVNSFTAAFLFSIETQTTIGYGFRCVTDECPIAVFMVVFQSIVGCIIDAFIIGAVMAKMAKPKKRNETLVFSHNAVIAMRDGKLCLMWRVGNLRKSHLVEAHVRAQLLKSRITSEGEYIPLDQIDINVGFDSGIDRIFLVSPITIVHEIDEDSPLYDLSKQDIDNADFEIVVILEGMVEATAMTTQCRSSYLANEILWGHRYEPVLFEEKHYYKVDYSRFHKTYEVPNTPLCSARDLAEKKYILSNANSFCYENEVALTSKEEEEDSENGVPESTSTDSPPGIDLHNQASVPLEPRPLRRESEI
KCNQ1 act = potentiators or activators of human KCNQ1 potassium channel; AID 2648; P51787; 0.35% of 310,000 active; B-score at 10 µM; CHO-K1 KCNQ1, thallium flux FluxOR fluorescence; stronger effect = higher value;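 active means fluorescence ratio B-score, a plate-corrected score, at least three library SD, with initial intensity B-score within 5 SD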
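Test system: CHO-K1 cells stably expressing KCNQ1 / Medium: assay buffer / Also added: depolarizing K+/Tl+ stimulus, K2SO4 and Tl2SO4 each 12.5 mM in 5x stock / Incubation: 90 min dye loading and 20 min compound exposure, both at room temperature / Signal: thallium influx via FluxOR fluorescence, kinetic imaging / Evaluation: B score of baseline-normalized fluorescence ratio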
KCNK3 block = human KCNK3 channel inhibition, primary screen. 0.84% of 340,000 active. B-score at 10 µM. AID 602410. CHO-KCNK3 thallium flux, FluxOR fluorescence; stronger effect = lower value. O14649;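 active means B-score under library mean minus 4 SD, starting fluorescence ratio at most library mean plus 5 SD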;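 further: more negative B-score means stronger inhibition of thallium flux through KCNK3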
KCNK3 confirm = human KCNK3 channel inhibition, confirmation assay. 99% of 2,400 active. ratio percent of control, % at 10 µM. CHO-KCNK3 thallium flux, FluxOR fluorescence; 0% buffer, 100% carvedilol maximal block. shares compounds with KCNK3 block. AID 651638;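 active means ratio percent of control, averaged over triplicates, above buffer control mean plus 5 SD, cut at about 64% in these data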;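 further: ratio is the fluorescence rise from min to max over baseline after thallium stimulus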
KCNK3 noninduced = KCNK3 inhibitor counter-screen hit in non-induced cells; shares compounds with KCNK3 block; non-induced KCNK3 parental cells, FluxOR thallium flux; stronger effect = lower value; thallium flux ratio (lower = more inhibition) at 10 µM; 40% of 2,400 active;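 active means thallium flux ratio, averaged over three wells, more than 5 SD below the buffer control mean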;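 further: host cells are CHO cells without KCNK3 induction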
Each line names hits and unclear results; the compound was inactive in the other large screens (follow-up assays come after a bar, where shown).

CC(C)(C)c1cc(C(=O)NNc2cc(C(F)(F)F)ccc2Cl)n(Cc2ccccc2)n1	KCNQ1 inh 8, KCNK3 block -19 | KCNK3 confirm 139 | KCNK3 noninduced 0.13
CC(C)c1ccc(S(=O)(=O)Nc2ccc3c(c2)OCO3)cc1	KCNK3 block -11 (no result: hERG protect, KCNQ1 inh, KCNK9 inh, Kir21 block, KCNQ1 act) | KCNK3 confirm 122 | KCNK3 noninduced inactive
CCN1CCN(CCCNC(=O)c2ccccc2NC(=O)C2=C(C)OCCS2)CC1	none
COc1cc(SC#N)ccc1N=Cc1c(C)[nH]n(-c2ccc(Cl)cc2)c1=O	none
CCN(CC(=O)Nc1ccc(NC(C)=O)cc1)C(=O)CC1OC(=O)c2ccccc21 (configuration not stated)	none
CC(=O)Nc1nc(=O)c2ccccc2s1	none
CC(C(=O)NCC1CCCCC1)N(C)CC(=O)Nc1ccc(N2CCOCC2)cc1 (configuration not stated)	none
COc1cc(NC(=O)CSCc2cnn(-c3ccccc3)c2-n2cccc2)cc(OC)c1	none
O=C(Nc1ccc(F)cc1)c1oc2ccccc2c1NC(=O)C1CC1	none
Cc1ccc(C(=O)Nc2cccc(-c3nc4ncccc4o3)c2)cc1	KCNK3 block -10 | KCNK3 confirm 90 | KCNK3 noninduced inactive
COCn1c(COc2ccc3ccccc3c2)nc2ccccc21	KCNK3 block -8.77 | KCNK3 confirm 94.7 | KCNK3 noninduced inactive
COc1ccc(Cl)cc1NC(=O)[C@@]1(CC(=O)O)CC(/C=C/c2ccccc2)=NO1	none
CC(=O)Nc1c(Cl)cc(Cl)c2c1Cc1cc(Cl)ccc1-2	none (no result: hERG protect, KCNQ1 inh, KCNK9 inh, Kir21 block, KCNQ1 act)
O=C(OC(c1ccccc1)c1nccc2ccccc12)c1ccccc1 (configuration not stated)	KCNK3 block -11.5 (no result: hERG protect, KCNQ1 inh, KCNK9 inh, Kir21 block, KCNQ1 act) | KCNK3 confirm 104.7 | KCNK3 noninduced 0.139
O=C(CSC(=S)N1CCCC1)N1CCN(S(=O)(=O)c2cccc([N+](=O)[O-])c2)CC1	none
Cc1cc(NC(=O)c2cc3ccccc3o2)ccc1NC(=O)c1ccccc1	KCNK3 block -10 | KCNK3 confirm inactive | KCNK3 noninduced inactive
COCCN(CCOC)c1nc(-c2ccc(C)cc2)nc2ccccc12	KCNK3 block -12 | KCNK3 confirm 86 | KCNK3 noninduced 0.13
O=C(NCc1ccccc1)c1cccc(COc2ccccc2Cl)c1	KCNQ1 inh 6, KCNK3 block -11.6 | KCNK3 confirm 112.3 | KCNK3 noninduced inactive
CCOc1ccccc1NC1c2ccccc2C(=O)N1Cc1ccco1 (configuration not stated)	KCNK3 block -11 | KCNK3 confirm 98 | KCNK3 noninduced inactive
N#Cc1c(NC(=O)COC(=O)c2ccc(S(=O)(=O)N3CCCC3)cc2)sc2c1CCCCC2	none
O=C(Cn1cnc([N+](=O)[O-])n1)c1ccc(O)c(O)c1	KCNK9 inh -8.03, KCNK3 block -9.22 | KCNK3 confirm 79.3 | KCNK3 noninduced inactive
Cc1cccc(-c2cc3nc4c(c(N5CCCC(O)C5)n3n2)CCC4)c1 (configuration not stated)	KCNK3 block -10.1 | KCNK3 confirm 102.7 | KCNK3 noninduced inactive
CC1Cc2ccccc2N1Cc1cccc([N+](=O)[O-])c1 (configuration not stated)	KCNK3 block -13.5 | KCNK3 confirm 109.3 | KCNK3 noninduced inactive
OC1CCN(c2c3c(nc4cc(-c5ccc(F)cc5)nn24)CCC3)CC1	none
O=C(CSc1nc2ccccc2[nH]1)N1CCCCC1	none
CSc1ccc(C2Nc3cccc4cccc(c34)N2)cc1	KCNQ1 inh 6, KCNK3 block -8.8 | KCNK3 confirm 112 | KCNK3 noninduced inactive
Cn1nc(C(=O)NC2CCCc3ccccc32)ccc1=O (configuration not stated)	none
Cc1ccc(C)c(Cn2nnc3c(=O)[nH]c(C4CCCN(C(=O)c5cccs5)C4)nc32)c1 (configuration not stated)	none
Cc1ccc(-c2nc(NC(=O)c3cc(C(C)(C)C)nn3C)sc2C)cc1Cl	KCNQ1 inh 10, KCNK3 block -9.19 | KCNK3 confirm 96.3 | KCNK3 noninduced 0.143
CCOC(=O)c1c(NC(=O)c2cccs2)sc(C)c1CC	KCNK9 inh -7.48, KCNK3 block -9.84 | KCNK3 confirm 118.7 | KCNK3 noninduced inactive
